Experimental data taken from ChEMBL document CHEMBL1152701, “Design, synthesis and biological evaluation of novel dual inhibitors of acetylcholinesterase and beta-secretase” (Bioorg Med Chem, 2009).
Activity calls are given as the source filed them. The rule behind the calls is not given here.

Tests used:
Beta-secretase 1 [1] = target: T1, Beta-secretase 1 (Homo sapiens, UniProt P56817); assay: Inhibition of BACE1 in HEK293 cells transfected with human betaAPP695 mutant assessed as inhibition of amyloid beta (1 to 40) production after 24 hrs by ELISA; assay type: cell-based
T1 sequence (P56817 whole entry): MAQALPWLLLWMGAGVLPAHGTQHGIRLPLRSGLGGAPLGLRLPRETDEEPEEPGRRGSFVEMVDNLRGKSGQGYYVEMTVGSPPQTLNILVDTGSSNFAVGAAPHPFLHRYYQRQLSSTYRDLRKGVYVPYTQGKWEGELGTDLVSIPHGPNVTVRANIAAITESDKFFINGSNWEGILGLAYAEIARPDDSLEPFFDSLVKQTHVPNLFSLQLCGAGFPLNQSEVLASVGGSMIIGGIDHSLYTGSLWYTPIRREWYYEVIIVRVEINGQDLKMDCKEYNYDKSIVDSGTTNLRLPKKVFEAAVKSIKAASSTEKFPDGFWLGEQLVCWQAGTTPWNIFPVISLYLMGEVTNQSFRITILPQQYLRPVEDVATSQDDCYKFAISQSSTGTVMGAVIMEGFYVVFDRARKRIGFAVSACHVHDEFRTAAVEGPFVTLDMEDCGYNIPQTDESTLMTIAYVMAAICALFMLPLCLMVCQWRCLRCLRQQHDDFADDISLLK
How it was run: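 HEK293 cells stably carrying APP695 with Swedish double mutation, grown in DMEM plus 10% heat-inactivated FBS. Compounds added at seeding at several concentrations, 24 h at 37 °C, 5% CO2. Secreted Aβ1-40 in conditioned medium quantified by colorimetric sandwich ELISA.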

Beta-secretase 1 [2] = target: T1, Beta-secretase 1; assay: Inhibition of human recombinant C-terminal histidine-tagged BACE1 expressed in baculovirus-infected insect cells by FRET assay
PC-12 = assay: Cell protective activity against H2O2-induced cell injury in rat PC12 cells assessed as cell viability at 1 to 10 uM pretreated for 2 hrs measured after 24 hrs by MTT assay; assay type: functional, cell-based
How it was run: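 PC12 cells seeded at 1 × 10^5 cells per mL in DMEM with 10% heat-inactivated bovine calf serum, used 24 h later. Compounds dissolved in 2% DMSO then diluted in PBS; 2 h pretreatment, H2O2 for 30 min, then fresh phenol red-free DMEM. Viability by MTT reduction 24 h later, absorbance 570 and 630 nm. Means ± SD, one-way ANOVA with Duncan's test.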

Mus musculus [3] = assay: Decrease in amyloid beta (1 to 40) production in transgenic mouse transfected with human APP695 Swedish double mutant at 8 nmol, intracerebroventricularly after 4 hrs by ELISA relative to control; assay type: functional; set-up: scale not given: the % may be the effect or the level left
How it was run: (§1)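 The vehicle control was distilled H2O. After 4 h, hemispheres were isolated on ice and Aβ1-40 was measured by colorimetric human Aβ1-40 ELISA against vehicle-treated mice. Data are means ± SD; independent t-test.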

Mus musculus [4] = assay: Decrease in amyloid beta (1 to 40) production in transgenic mouse transfected with human APP695 Swedish double mutant at 10 nmol, intracerebroventricularly after 4 hrs by ELISA relative to control; assay type: functional; set-up: scale not given: the % may be the effect or the level left; how it was run: as §1

Compound	IC50 (Beta-secretase 1 [1])	IC50 (Beta-secretase 1 [2])	other results
CCCN(CCC)C(=O)c1cc(C(=O)N[C@@H](Cc2ccccc2)C(O)C(=O)NC2CCN(Cc3ccccc3)CC2)cc([N+](=O)[O-])c1 (mixture of isomers)	< 1000 nM		
C[C@@H](NC(=O)c1cc(C(=O)N[C@@H](Cc2ccccc2)C(O)C(=O)NCC2CCN(Cc3ccccc3)CC2)cc(N(C)S(C)(=O)=O)c1)c1ccc(F)cc1 (mixture of isomers)	< 1000 nM		
C[C@@H](NC(=O)c1cc(C(=O)N[C@@H](Cc2ccccc2)[C@H](O)CNCCC2CCN(Cc3ccccc3)CC2)cc(N(C)S(C)(=O)=O)c1)c1ccccc1	98.7 nM	567 nM	Activity (PC-12): Active; Activity (Mus musculus [3]): 29%
CCCN(CCC)C(=O)c1cccc(C(=O)N[C@@H](Cc2ccccc2)[C@H](O)CNCCC2CCN(Cc3ccccc3)CC2)c1	< 1000 nM		
C[C@@H](NC(=O)c1cccc(C(=O)N[C@@H](Cc2ccccc2)[C@H](O)CNCCC2CCN(Cc3ccccc3)CC2)c1)c1ccccc1	< 1000 nM		
C[C@@H](NC(=O)c1cc(C(=O)N[C@@H](Cc2ccccc2)C(O)C(=O)NCC2CCN(Cc3ccccc3)CC2)cc(N(C)S(C)(=O)=O)c1)c1ccccc1 (mixture of isomers)	< 1000 nM		
C[C@@H](NC(=O)c1cc(C(=O)N[C@@H](Cc2ccccc2)[C@H](O)CNCCC2CCN(Cc3ccccc3)CC2)cc([N+](=O)[O-])c1)c1ccc(F)cc1	< 1000 nM	2680 nM	
C[C@@H](NC(=O)c1cc(C(=O)N[C@@H](Cc2ccccc2)[C@H](O)CNCCC2CCN(Cc3ccccc3)CC2)cc([N+](=O)[O-])c1)c1ccccc1	< 1000 nM	7020 nM	
CC(C)C[C@H](NC(=O)c1cc(C(=O)N[C@H](C)c2ccccc2)cc(N(C)S(C)(=O)=O)c1)[C@@H](O)C[C@@H](C)C(=O)NC1CCN(Cc2ccccc2)CC1	< 1000 nM	1540 nM	
C[C@@H](NC(=O)c1cc(C(=O)N[C@@H](Cc2ccccc2)[C@H](O)CNC2CCN(Cc3ccccc3)CC2)cc(N(C)S(C)(=O)=O)c1)c1ccccc1	54.6 nM	511 nM	Activity (Mus musculus [4]): 23%; Activity (PC-12): Active
C[C@@H](NC(=O)c1cc(C(=O)N[C@@H](Cc2ccccc2)C(O)C(=O)NCCC2CCN(Cc3ccccc3)CC2)cc(N(C)S(C)(=O)=O)c1)c1ccccc1 (mixture of isomers)	< 1000 nM		
CCCN(CCC)C(=O)c1cc(C(=O)N[C@@H](Cc2ccccc2)C(O)C(=O)NCCC2CCN(Cc3ccccc3)CC2)cc([N+](=O)[O-])c1 (mixture of isomers)	< 1000 nM		
C[C@@H](NC(=O)c1cc(C(=O)N[C@@H](Cc2ccccc2)[C@H](O)CNCCC2CCN(Cc3ccccc3)CC2)cc(N(C)S(C)(=O)=O)c1)c1ccc(F)cc1	< 1000 nM	222 nM	
CC(C)C[C@H](NC(=O)c1cc(C(=O)N[C@H](C)c2ccccc2)cc(N(C)S(C)(=O)=O)c1)[C@@H](O)C[C@@H](C)C(=O)NN1CCN(Cc2ccccc2)CC1	< 1000 nM		
CC(C)C[C@H](NC(=O)c1cc(C(=O)N[C@H](C)c2ccc(F)cc2)cc(N(C)S(C)(=O)=O)c1)[C@@H](O)C[C@@H](C)C(=O)NC1CCN(Cc2ccccc2)CC1	< 1000 nM	1500 nM	
C[C@@H](NC(=O)c1cc(C(=O)N[C@H](CO)Cc2ccccc2)cc(N(C)S(C)(=O)=O)c1)c1ccc(F)cc1	< 1000 nM	462 nM	
C[C@@H](NC(=O)c1cc(C(=O)N[C@@H](Cc2ccccc2)C(O)C(=O)NCCC2CCN(Cc3ccccc3)CC2)cc(N(C)S(C)(=O)=O)c1)c1ccc(F)cc1 (mixture of isomers)	< 1000 nM		
C[C@@H](NC(=O)c1cccc(C(=O)N[C@@H](Cc2ccccc2)[C@H](O)CNCCC2CCN(Cc3ccccc3)CC2)c1)c1ccc(F)cc1	< 1000 nM		
CC(C)C[C@H](NC(=O)c1cc(C(=O)N[C@H](C)c2ccc(F)cc2)cc(N(C)S(C)(=O)=O)c1)[C@@H](O)C[C@@H](C)C(=O)NCC1CCN(Cc2ccccc2)CC1	< 1000 nM	616 nM	
CC(C)C[C@H](NC(=O)c1cc(C(=O)N[C@H](C)c2ccc(F)cc2)cc(N(C)S(C)(=O)=O)c1)[C@@H](O)C[C@@H](C)C(=O)NCCC1CCN(Cc2ccccc2)CC1	< 1000 nM	1340 nM	
C[C@@H](NC(=O)c1cc(C(=O)N[C@@H](Cc2ccccc2)[C@H](O)CNCC2CCN(Cc3ccccc3)CC2)cc(N(C)S(C)(=O)=O)c1)c1ccccc1	< 1000 nM	4000 nM	
C[C@@H](NC(=O)c1cc(C(=O)N[C@@H](Cc2ccccc2)C(O)C(=O)NC2CCN(Cc3ccccc3)CC2)cc(N(C)S(C)(=O)=O)c1)c1ccccc1 (mixture of isomers)	< 1000 nM		
C[C@@H](NC(=O)c1cc(C(=O)N[C@@H](Cc2ccccc2)[C@H](O)CNCC2CCN(Cc3ccccc3)CC2)cc(N(C)S(C)(=O)=O)c1)c1ccc(F)cc1	< 1000 nM	3230 nM	
CC(C)C[C@H](NC(=O)c1cc(C(=O)N[C@H](C)c2ccc(F)cc2)cc(N(C)S(C)(=O)=O)c1)[C@@H](O)C[C@@H](C)C(=O)NN1CCN(Cc2ccccc2)CC1	< 1000 nM		
CCCN(CCC)C(=O)c1cc(C(=O)N[C@@H](Cc2ccccc2)[C@H](O)CNCCC2CCN(Cc3ccccc3)CC2)cc([N+](=O)[O-])c1	< 1000 nM		
C[C@@H](NC(=O)c1cc(C(=O)N[C@@H](Cc2ccccc2)C(O)C(=O)NC2CCN(Cc3ccccc3)CC2)cc(N(C)S(C)(=O)=O)c1)c1ccc(F)cc1 (mixture of isomers)	< 1000 nM		
CCCN(CCC)C(=O)c1cc(C(=O)N[C@@H](Cc2ccccc2)[C@H](O)CNCCC2CCN(Cc3ccccc3)CC2)cc(N(C)S(C)(=O)=O)c1	< 1000 nM	2390 nM	
CCCN(CCC)C(=O)c1cc(C(=O)N[C@@H](Cc2ccccc2)C(O)C(=O)NCC2CCN(Cc3ccccc3)CC2)cc([N+](=O)[O-])c1 (mixture of isomers)	< 1000 nM		
C[C@@H](NC(=O)c1cc(C(=O)N[C@@H](Cc2ccccc2)[C@H](O)CNC2CCN(Cc3ccccc3)CC2)cc(N(C)S(C)(=O)=O)c1)c1ccc(F)cc1	< 1000 nM	771 nM	
